Experimental findings from ChEMBL document CHEMBL1687916, “Non-nucleoside inhibitors of human adenosine kinase: synthesis, molecular modeling, and biological studies” (J Med Chem, 2011) are described below.

For one experiment, the system named is NIH3T3. In words: Cytotoxicity against mouse 3T3 cells by phenyltetrazolium bromide assay.
Conditions: not given; call rule not given here
In kind it is functional, cell-based. The method, boiled down:
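Murine 3T3 fibroblasts; proliferation measured by MTT assay, with IC50 reported. Each value is the mean of three determinations; Student's t test, p < 0.05.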
Turning to `CCC1(c2ccc(CSc3ccc(Br)cc3)cc2)Oc2ccccc2-n2cccc2C1=O` (racemic), inhibition was half-maximal at 47.6 µM (IC50).

Take `CCC1(c2ccc(CSc3ccc(I)cc3)cc2)Oc2ccccc2-n2cccc2C1=O` (racemic): half-maximal inhibition (IC50) required 43.5 µM.

The molecule `CCC1(c2ccc(CSc3ccccc3Cl)cc2)Oc2ccccc2-n2cccc2C1=O` (racemic) showed a half-inhibitory concentration (IC50) of 97.8 µM.

Regarding `CCC1(c2ccc(CSc3cccc(C(F)(F)F)c3)cc2)Oc2ccccc2-n2cccc2C1=O` (racemic), 44.6 µM corresponded to half-maximal inhibition (IC50).

A further experiment deals with T1, Adenosine deaminase (Bos taurus) (UniProt P56658).
T1 sequence (whole entry): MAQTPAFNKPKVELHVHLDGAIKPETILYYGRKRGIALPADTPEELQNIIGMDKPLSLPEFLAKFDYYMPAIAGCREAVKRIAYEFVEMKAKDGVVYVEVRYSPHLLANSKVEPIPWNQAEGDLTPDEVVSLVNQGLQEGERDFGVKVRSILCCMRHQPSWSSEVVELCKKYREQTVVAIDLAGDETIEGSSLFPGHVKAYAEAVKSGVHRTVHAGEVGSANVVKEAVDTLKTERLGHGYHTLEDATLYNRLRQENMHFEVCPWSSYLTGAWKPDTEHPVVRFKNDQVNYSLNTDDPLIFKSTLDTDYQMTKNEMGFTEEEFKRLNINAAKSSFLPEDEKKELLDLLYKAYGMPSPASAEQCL
In words: Inhibition of bovine ADA at 100 uM by spectrophotometric analysis.
Conditions: not given
The gist of the method:
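Adenosine deaminase assayed at 30 C with 50 μM Ado, 50 mM potassium phosphate pH 7.2 and 0.3 nM enzyme. Deamination was followed as A262 change over 2 min. Compound tested at 100 μM, with DMSO at most 4% final and a substrate-free blank. Percent inhibition from two determinations in triplicate.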
With `CCC1(c2ccc(CSc3ccc(F)cc3)cc2)Oc2ccccc2-n2cccc2C1=O` (racemic), the inhibition is 13%.

The molecule `C#Cc1ccc(SCc2ccc(C3(CC)Oc4ccccc4-n4cccc4C3=O)cc2)cc1` (racemic) gave an inhibition of 16%.

Take `CCC1(c2ccc(CSc3ccccc3Cl)cc2)Oc2ccccc2-n2cccc2C1=O` (racemic): the inhibition was 6.5%.

Turning to `CCC1(c2ccc(CSc3cccc(C(F)(F)F)c3)cc2)Oc2ccccc2-n2cccc2C1=O` (racemic), the inhibition came to 2.7%.

The target in another experiment is Adenosine kinase (Homo sapiens, UniProt P55263). The experiment can be described thus: Inhibition of human adenosine kinase.
Sequence of Adenosine kinase (P55263 whole entry): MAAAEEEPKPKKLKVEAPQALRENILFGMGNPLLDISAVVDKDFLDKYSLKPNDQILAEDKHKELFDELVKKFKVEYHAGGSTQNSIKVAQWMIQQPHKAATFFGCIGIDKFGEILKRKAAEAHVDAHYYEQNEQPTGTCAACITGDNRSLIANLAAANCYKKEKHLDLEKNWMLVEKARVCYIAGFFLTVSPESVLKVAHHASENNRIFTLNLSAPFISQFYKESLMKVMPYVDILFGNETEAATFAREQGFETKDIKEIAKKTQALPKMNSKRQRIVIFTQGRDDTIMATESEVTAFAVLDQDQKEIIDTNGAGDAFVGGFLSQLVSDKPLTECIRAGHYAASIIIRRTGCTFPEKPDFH
Conditions: not given
In the case of `CC(=O)OC1=C(c2ccccc2)Sc2ccccc2-n2cccc21`, the IC50 entry is given as “Not Active”.

As for `CC(=O)OC1=C(c2ccccc2)Oc2ccccc2-n2cccc21`, the IC50 result is reported as “Not Active”.

Staying with this experiment, now noted: read-out: IC50.
As for `CCC1(c2ccc(CSc3ccc(C#C[Si](C)(C)C)cc3)cc2)Sc2ccccc2-n2cccc2C1=O` (racemic), the IC50 stood at 2 µM.

Consider `CCC1(c2ccc(CSc3ccc(F)cc3)cc2)Oc2ccccc2-n2cccc2C1=O` (racemic), for which the IC50 was 1 µM.

As to `CCC1(c2ccc(CSc3c(Cl)cccc3Cl)cc2)Oc2ccccc2-n2cccc2C1=O` (single isomer, unassigned; (+)), the IC50 worked out at 7.5 µM.

On to `CCC1(c2ccc(CSc3ccc([N+](=O)[O-])cc3)cc2)Oc2ccccc2-n2cccc2C1=O` (racemic), for which the IC50 worked out at 6.2 µM.

In the case of `CCC1(c2ccc(C)cc2)Oc2ccccc2-n2cccc2C1=O` (racemic), the IC50 worked out at 80 µM.

For the molecule `CCC1(c2ccc(CSc3ccc(F)cc3F)cc2)Oc2ccccc2-n2cccc2C1=O` (racemic), the IC50 was 10 µM.

Regarding `CCC1(c2ccc(CSc3ccc(Br)cc3)cc2)Oc2ccccc2-n2cccc2C1=O` (racemic), the IC50 was 2 µM.

With `CCC1(c2ccc(CSc3ncccn3)cc2)Oc2ccccc2-n2cccc2C1=O` (racemic), the IC50 worked out at 7 µM.

As to `CCC1(c2ccc(COc3ccc(I)cc3Cl)cc2)Oc2ccccc2-n2cccc2C1=O` (racemic), the IC50 worked out at 1.2 µM.

For the molecule `CCN(CC)CCc1cccc(OCc2ccc(C3(CC)Oc4ccccc4-n4cccc4C3=O)cc2)c1` (racemic), the IC50 amounted to 200 µM.

Take `CCC1(c2ccc(CSc3cccc(Cl)c3)cc2)Oc2ccccc2-n2cccc2C1=O` (racemic): the IC50 was determined as 3.5 µM.

In the case of `CCC1(c2ccc(CSc3cccc(F)c3)cc2)Oc2ccccc2-n2cccc2C1=O` (racemic), the half-inhibitory concentration (IC50) worked out at 4 µM.

For `O=C1c2cccn2-c2ccccc2OC1c1ccccc1` (racemic), the IC50 was 100 µM.

On to `CCC1(c2ccc(CSc3c(Cl)cccc3Cl)cc2)Oc2ccccc2-n2cccc2C1=O` (single isomer, unassigned; (-)), for which the IC50 worked out at 40 µM.

Turning to `CCC1(c2ccc(CSc3cccc(Cl)c3Cl)cc2)Oc2ccccc2-n2cccc2C1=O` (racemic), the IC50 is 3 µM.

`CCC1(c2ccc(CSc3cccc(OC)c3)cc2)Oc2ccccc2-n2cccc2C1=O` (racemic): the IC50 came out at 12.5 µM.

As to `CCC1(c2ccc(CSc3ccccn3)cc2)Oc2ccccc2-n2cccc2C1=O` (racemic), the IC50 came to 4.5 µM.

Take `CCC1(c2ccc(CSc3c(F)c(F)cc(F)c3F)cc2)Oc2ccccc2-n2cccc2C1=O` (racemic): the IC50 came out at 8 µM.

For the molecule `CCC1(c2ccc(CSc3ccc(I)cc3)cc2)Oc2ccccc2-n2cccc2C1=O` (racemic), the IC50 worked out at 2.5 µM.

For `CCC1(c2ccc(CSc3cccc(OC(F)(F)F)c3)cc2)Oc2ccccc2-n2cccc2C1=O` (racemic), the IC50 was 3.2 µM.

On to `CCC1(c2ccc(CSc3cc(Cl)ccc3Cl)cc2)Oc2ccccc2-n2cccc2C1=O` (racemic), for which the IC50 amounted to 14 µM.

On to `CCC1(c2ccc(CSc3ccc(I)cc3Cl)cc2)Oc2ccccc2-n2cccc2C1=O` (racemic), for which the IC50 is 2 µM.

On to `CCC1(c2ccc(CSc3ccccc3F)cc2)Oc2ccccc2-n2cccc2C1=O` (racemic), for which the IC50 stood at 4.5 µM.

`C#Cc1ccc(SCc2ccc(C3(CC)Oc4ccccc4-n4cccc4C3=O)cc2)cc1` (racemic): the IC50 was 15 µM.

For `CCC1(c2ccc(COc3cccc(CCN4CCCC4)c3)cc2)Oc2ccccc2-n2cccc2C1=O` (racemic), the IC50 came out at 150 µM.

Turning to `CCC1(c2ccc(CSc3ccc(OC(F)(F)F)cc3)cc2)Oc2ccccc2-n2cccc2C1=O` (racemic), the IC50 was determined as 6.7 µM.

In the case of `CCC1(c2ccc(COc3cccc(CCO)c3)cc2)Oc2ccccc2-n2cccc2C1=O` (racemic), the half-inhibitory concentration (IC50) stood at 8 µM.

Take `CCC1(c2ccc(CSc3ccccc3Cl)cc2)Oc2ccccc2-n2cccc2C1=O` (racemic): the IC50 is 1 µM.

With `CCC1(c2ccc(CSc3cc(OC)ccc3OC)cc2)Oc2ccccc2-n2cccc2C1=O` (racemic), the IC50 worked out at 35 µM.

Regarding `CCC1(c2ccc(CSc3ccc(C#C[Si](C)(C)C)cc3)cc2)Oc2ccccc2-n2cccc2C1=O` (racemic), the IC50 turned out to be 10 µM.

With `CCC1(c2ccc(CSc3ccc(I)cc3)cc2)Sc2ccccc2-n2cccc2C1=O` (racemic), the IC50 came out at 2.2 µM.

For the molecule `CCC1(c2ccc(CSc3ccc(Cl)c(Cl)c3)cc2)Oc2ccccc2-n2cccc2C1=O` (racemic), the IC50 was determined as 10 µM.

Regarding `CCC1(c2ccc(CSc3cccc(C(F)(F)F)c3)cc2)Oc2ccccc2-n2cccc2C1=O` (racemic), the 50% inhibitory concentration (IC50) turned out to be 2.5 µM.

For `CCC1(c2ccc(CSc3ccc(F)c(Cl)c3)cc2)Oc2ccccc2-n2cccc2C1=O` (racemic), the 50% inhibitory concentration (IC50) was determined as 11 µM.

Regarding `CCC1(c2ccc(CSc3c(Cl)cccc3Cl)cc2)Oc2ccccc2-n2cccc2C1=O` (racemic), the IC50 was 20 µM.

Take `CCC1(c2ccc(CSc3ncc[nH]3)cc2)Oc2ccccc2-n2cccc2C1=O` (racemic): the IC50 amounted to 3.5 µM.

On to `O=C1c2cccn2-c2ccccc2SC1c1ccccc1` (racemic), for which the IC50 amounted to 130 µM.

For the molecule `CCC1(c2ccc(CSc3cnccn3)cc2)Oc2ccccc2-n2cccc2C1=O` (racemic), the IC50 turned out to be 7 µM.

In the case of `CCC1(c2ccc(CSc3cccc(C)c3)cc2)Oc2ccccc2-n2cccc2C1=O` (racemic), the 50% inhibitory concentration (IC50) amounted to 21.4 µM.

In the case of `CCC1(c2cccc(C)c2)Oc2ccccc2-n2cccc2C1=O` (racemic), the IC50 is 150 µM.

Regarding `O=C1c2cccn2-c2ccccc2OC1c1ccc(CSc2ccccc2)cc1` (racemic), the IC50 was 4 µM.

`CCC1(c2ccc(CSc3ccc(OC)cc3)cc2)Oc2ccccc2-n2cccc2C1=O` (racemic): the half-inhibitory concentration (IC50) was found to be 14 µM.

For `CCC1(c2ccc(CSc3c(C)cccc3Cl)cc2)Oc2ccccc2-n2cccc2C1=O` (racemic), the IC50 worked out at 3 µM.

Consider `O=C1c2cccn2-c2ccccc2OC1c1ccc(CSc2cccc(C(F)(F)F)c2)cc1` (racemic), for which the half-inhibitory concentration (IC50) was determined as 9 µM.

On to `CCC1(c2ccccc2)Oc2ccccc2-n2cccc2C1=O` (racemic), for which the IC50 was 85 µM.

As for `O=C1c2cccn2-c2ccccc2OC1c1ccc(CSc2ccccc2Cl)cc1` (racemic), the IC50 came to 4.4 µM.

Take `CCC1(c2ccc(CSc3ccc(F)cc3Cl)cc2)Oc2ccccc2-n2cccc2C1=O` (racemic): the IC50 came to 2.5 µM.

On to `CCC1(c2ccc(CSc3ccccc3Cl)cc2)Sc2ccccc2-n2cccc2C1=O` (racemic), for which the IC50 came out at 5 µM.

Regarding `CCC1(c2ccc(CSc3ccc(Cl)cc3Cl)cc2)Oc2ccccc2-n2cccc2C1=O` (racemic), the IC50 stood at 22.5 µM.

On to `CN(C)c1ccc2n1-c1ccccc1SC(c1ccccc1)C2=O` (racemic), for which the IC50 is more than 1000 µM.

By IC50 is commonly meant the midpoint of a concentration-inhibition curve. By inhibition is commonly meant the share of the control response that was lost under treatment.
